From PubChem BioAssay
This is a sample that favours compounds with a hit; in the whole collection about 0.41% have one here.
TNAP inh hiacc = inhibitors of human TNAP at high phosphate acceptor concentration; P05186; 200,000 compounds, 0.03% hits; inhibition, % at 20 µM; purified TNAP, CDP-star luminescence, 1 M DEA;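 active = over 50% inhibition of tissue-nonspecific alkaline phosphatase at 20 µM in the single-dose screen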
TNAP inh noacc = blocks human TNAP activity with no phosphate acceptor present. P05186. purified TNAP, CDP-star luminescence, 30 min. 200,000 compounds, 0.26% hits. AID 1012. inhibition, % at 20 µM;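 active = tissue-nonspecific alkaline phosphatase inhibition above about 50% at 20 µM in the single-dose screen, limit read from the data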
TNAP act hiacc = activators of human TNAP at high phosphate acceptor concentration | 200,000 tested, under 10 active | purified TNAP, CDP-star luminescence, 1 M DEA, 30 min; stronger effect = higher value; 0 = EDTA background, 1 = DMSO-only activity | activation factor at 20 µM;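 active = activation factor at least 2 at 20 µM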
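Measured by: Luminescent substrate turnover signal | Test system: Human TNAP | Input: TNAP 1/800 final | Dosing: 20 µM single point | Schedule: 30 min, room temperature | Controls: EDTA wells as negative control, DMSO wells as positive control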
ABCB1 block = blocks JC-1 efflux by human ABCB1 transporter | P08183 | CCRF-Adr cells, flow cytometry | inhibition, % at 6.6 µM | 190,000 compounds, 0.067% hits; in the data active = inhibition above about 40%;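 also: higher value means more JC-1 retained so stronger ABCB1 efflux block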
ABCG2 block = human ABCG2 inhibition, ABCB1 as counter-screen. AID 1325. Q9UNQ0. inhibition, % at 6.6 µM. 190,000 compounds, 0.1% hits. IgMXP3 cells, JC-1 efflux, flow cytometry;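 active = inhibition above 80%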
Target sequence (Q9UNQ0 whole entry, looked up): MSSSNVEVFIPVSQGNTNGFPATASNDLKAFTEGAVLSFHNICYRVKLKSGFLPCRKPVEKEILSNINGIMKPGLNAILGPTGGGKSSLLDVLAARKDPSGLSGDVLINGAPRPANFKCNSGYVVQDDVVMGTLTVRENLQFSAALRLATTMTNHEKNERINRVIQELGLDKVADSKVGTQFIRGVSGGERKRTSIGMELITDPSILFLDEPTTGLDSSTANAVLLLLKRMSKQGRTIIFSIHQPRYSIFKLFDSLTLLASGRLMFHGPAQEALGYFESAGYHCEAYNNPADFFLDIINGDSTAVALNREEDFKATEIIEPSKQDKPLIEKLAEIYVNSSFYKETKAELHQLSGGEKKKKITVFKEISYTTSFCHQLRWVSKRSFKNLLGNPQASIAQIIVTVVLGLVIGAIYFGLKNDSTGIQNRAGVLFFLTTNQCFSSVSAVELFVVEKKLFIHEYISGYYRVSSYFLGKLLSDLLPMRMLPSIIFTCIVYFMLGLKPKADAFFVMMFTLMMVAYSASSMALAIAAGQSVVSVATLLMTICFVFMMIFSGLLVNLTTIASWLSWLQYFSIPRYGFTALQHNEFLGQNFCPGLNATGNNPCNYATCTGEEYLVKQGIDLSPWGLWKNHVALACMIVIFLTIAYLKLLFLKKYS
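Measure – % inhibition of efflux relative to nicardipine and DMSO · Test system – ABCG2 IgMXP3 and barcoded ABCB1 CCRF-Adr cell mix · Control set – nicardipine as high control, DMSO as low control · Compound – one concentration, 6.6 µM final · Signal – flow cytometry of retained JC-1 fluorescence · Timing – 10 min exposure at 25 °C with rotation, no wash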
Hits are given with their value; 0 = inactive; - = no result shown.

SMILES	TNAP inh hiacc	TNAP inh noacc	TNAP act hiacc	ABCB1 block	ABCG2 block
O=[N+]([O-])c1ccc(N/N=C/c2cccc(O)c2O)c(S(=O)(=O)N2CCOCC2)c1	0	78.9	0	0	0
CCCc1nn2c(N)c(/C=C3\C=Nc4ccccc43)c(=O)nc2s1	0	58.2	0	0	0
CCCOc1ccc(C(=O)ON=C2CCN(C)CC2)cc1	0	0	0	0	0
Cc1cc(-c2ccc(Cl)s2)n[nH]1	0	55.0	0	0	0
COc1ccc(Cc2nn3c(-c4ccccc4OC)nnc3s2)cc1	0	59.3	0	0	0
CCOC(=O)C1(CCOc2ccccc2)CCN(Cc2ccc(-n3cccn3)cc2)CC1	0	0	0	0	0
O/N=C/c1ccc(-c2cc(Cl)ccc2Cl)o1	0	0	0	0	0
COc1ccc(-c2[nH]ncc2CN2CCC(OCc3ccccc3)CC2)c(F)c1	0	0	0	0	0
CCOCCCNC(=O)Cn1cnc2sc(C)c(S(=O)(=O)N3CCN(c4ncccn4)CC3)c2c1=O	0	0	0	0	0
Cn1cnc([N+](=O)[O-])c1Oc1ccc2ccccc2c1	0	0	0	0	0
Cc1ccc(NC(=O)/C(C#N)=C(\N)C(Cl)(Cl)Cl)nc1	0	0	0	0	0
CC(C)Sc1nsc2nc(=O)c(/C=C3\C=Nc4ccccc43)c(N)n12	0	61.6	0	0	0
OCCC1CN(Cc2ccccc2-c2ccco2)CCN1C1CCCC1 (stereo not given)	0	0	0	0	0
COCC1CCN(Cc2cn[nH]c2-c2ccc(OC)cc2F)C1 (stereo not given)	0	73.9	0	0	0
O=C(O)Cc1ccc(S(=O)(=O)Nc2ccccc2C(=O)O)cc1	0	0	0	0	0
CCCCc1nn2c(N)c(/C=C3\C=Nc4ccccc43)c(=O)nc2s1	0	66.1	0	-	0
CCOC(=O)c1cc2sccc2n1CC(=O)C(C)(C)C	0	0	0	0	0
C=CCNC(=S)NNC(=O)c1ccc(Br)cc1	0	0	0	0	0
O=C(NNC(=O)c1ccc2ccccc2c1O)c1ccccc1Cl	0	65.2	0	0	0
CC(C)Cc1nn2c(N)c(/C=C3\C=Nc4ccccc43)c(=O)nc2s1	0	83.1	0	0	0
COc1ccc(-c2[nH]ncc2CN2CCCO2)c(F)c1	0	64.4	0	0	0
CC(=O)C1=C(S(=O)(=O)c2ccc(C)cc2)CS(=O)(=O)C1	0	0	0	0	0
C=CCNC(=S)NNC(=O)c1cc(O)ccc1O	0	67.8	0	0	0
Cn1c(NC(=O)c2cccnc2)nc2ccccc21	0	68.7	0	0	0
O=C(O)CCc1nn2c3ccccc3n(Cc3ccccc3F)c2nc1=O	0	0	0	0	0
SMILES	TNAP inh hiacc	TNAP inh noacc	TNAP act hiacc	ABCB1 block	ABCG2 block
COc1ccccc1C(=O)N1CCN(Cc2cn[nH]c2-c2ccc(F)cc2F)CC1	0	85.6	0	0	0
CCCn1c(=O)c(C(=O)NCc2ccco2)c(O)c2ccccc21	0	0	0	0	0
CC1=C(C)CC(C(=O)Nc2ccc(C(=O)N3CCOCC3)cc2)C(C(=O)O)C1 (stereo not given)	0	0	0	0	0
COc1ccc(-c2[nH]ncc2CN2CCC(N3CCSCC3)CC2)c(F)c1	0	75.2	0	0	0
COc1cc(/C=C/C(=O)CC(=O)/C=C/c2ccc(O)c(OC)c2)ccc1O	52.6	0	0	0	0
O=C(Nc1n[nH]c(C2CCCCC2)n1)C1CCCCC1	0	72.4	0	0	0
c1cnc(N2CCN(c3cnccn3)CC2)nc1	0	0	0	0	0
Cc1n[nH]c(C)c1S(=O)(=O)N1CCN(c2ccccn2)CC1	0	58.9	0	0	0
O=C(Nc1cnc2ccccc2c1)c1cccnc1	0	0	0	0	0
c1ccc(CSc2ccc(-c3ccccn3)nn2)nc1	0	54.5	0	0	0
CC(=O)Nc1ccc(Nc2c3c4c(cccc4n(C)c2=O)C(=O)c2ccccc2-3)cc1	0	0	0	0	0
CCNc1c2c3c(cccc3n(C)c1=O)C(=O)c1ccccc1-2	0	0	0	0	0
O=[N+]([O-])c1ccc(N/N=C/c2ccc(O)c(O)c2O)c(S(=O)(=O)N2CCOCC2)c1	0	0	0	0	0
Cc1cc(-c2cccs2)n[nH]1	0	0	0	0	0
